From PubChem BioAssay
T cruzi repl: inhibitors of intracellular T. cruzi growth, primary screen, luminescence, NIH3T3 host cells. T. cruzi beta-gal in NIH3T3, 90 h. inhibition, % (concentration not given with the values). 1.4% of 300,000 active. AID 1885, 2009;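 active means mean inhibition across valid replicates above about 55%, limit read from the data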;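 further: signal also drops with host cell toxicity which is not excluded here; higher percent means less beta-gal luminescence so fewer parasites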
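System: mouse NIH/3T3 fibroblasts infected with β-gal-expressing T. cruzi Tulahuen C4 / Input: NIH/3T3 cells, 5,000 per well / Buffer or medium: Low-serum DMEM with 2% FBS / Probe or stimulus: 5000 reporter trypomastigotes per well / Schedule: ≥90 h infection period, 3 h prior cell attachment / Measured by: GalScreen luminescence, 60 min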
MEKK2wt PB1 HTS: modulators of MEK5 binding to wildtype MEKK2, primary screen, biochemical, multiplex bead flow cytometry, Alexa488-MEK5 | Alexa488-MEK5 binding to MEKK2 WT; actives lie on both sides | binding response (% of control), % at 10 µM | 1.1% of 290,000 active | AID 1531, 2009; in the data active means binding response below about 67% or above about 130%
FID counter: compounds displacing fluorescent DNA intercalator, primary screen, artefact control for HCV NS3 helicase inhibitor project, biochemical, FID fluorescence; DNA fluorescent intercalator displacement; inhibition, % at 7.9 µM; 0.17% of 290,000 active; in the data active means inhibition above about 37%;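 further: higher means more ethidium bromide displaced from hairpin DNA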
MEKK2 mut-MEK5: MEK5 binding signal on mutant MEKK2 PB1, primary screen, biochemical, multiplex bead flow cytometry, Alexa488-MEK5; Alexa488-MEK5 binding to MEKK2 mutant; 0.35% of 290,000 active; percent response, % at 10 µM; in the data active means percent response above about 24%, passing the limit was not always enough
NS3 helicase inh: inhibitors of HCV NS3 helicase, primary screen, biochemical, Cy5 molecular beacon fluorescence. Hepatitis C virus NS3 helicase. NS3 helicase DNA unwinding. inhibition, % at 10.9 µM. 0.56% of 290,000 active;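 active means inhibition above the mean of all tested compounds plus 3 SD, set per campaign, cut at about 35% in these data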
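Assay system: hepatitis C virus NS3 helicase domain fragment enzyme. Also added: annealed dual-labelled DNA beacon duplex, ATP-started. Timing: 1 h reaction at 25 °C, ATP-initiated. Technique: Cy5 fluorescence at 0 and 60 min, beacon hairpin quenching. Evaluation: % inhibition of unwinding. Replication: one well per compound.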
MEKK3 PB1 HTS: modulators of MEKK3-MEK5 PB1 binding, primary screen, biochemical, wildtype MEKK3, multiplex bead flow cytometry, Alexa488-MEK5; Mitogen-activated protein kinase kinase kinase 3 (Homo sapiens), Q99759; bead-based flow cytometry, Alexa488-MEK5 binding to MEKK3; actives lie on both sides; 0 = blocked by unlabeled MEK5, 100 = vehicle; binding response (% of control), % at 10 µM; 1.4% of 290,000 active;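 active means binding response more than 3 SD above or below the average of its plate-row segment, actives on both sides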;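 further: Alexa488 bead fluorescence after subtracting the streptavidin-only scavenger bead signal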
Target sequence (Q99759 whole entry, looked up): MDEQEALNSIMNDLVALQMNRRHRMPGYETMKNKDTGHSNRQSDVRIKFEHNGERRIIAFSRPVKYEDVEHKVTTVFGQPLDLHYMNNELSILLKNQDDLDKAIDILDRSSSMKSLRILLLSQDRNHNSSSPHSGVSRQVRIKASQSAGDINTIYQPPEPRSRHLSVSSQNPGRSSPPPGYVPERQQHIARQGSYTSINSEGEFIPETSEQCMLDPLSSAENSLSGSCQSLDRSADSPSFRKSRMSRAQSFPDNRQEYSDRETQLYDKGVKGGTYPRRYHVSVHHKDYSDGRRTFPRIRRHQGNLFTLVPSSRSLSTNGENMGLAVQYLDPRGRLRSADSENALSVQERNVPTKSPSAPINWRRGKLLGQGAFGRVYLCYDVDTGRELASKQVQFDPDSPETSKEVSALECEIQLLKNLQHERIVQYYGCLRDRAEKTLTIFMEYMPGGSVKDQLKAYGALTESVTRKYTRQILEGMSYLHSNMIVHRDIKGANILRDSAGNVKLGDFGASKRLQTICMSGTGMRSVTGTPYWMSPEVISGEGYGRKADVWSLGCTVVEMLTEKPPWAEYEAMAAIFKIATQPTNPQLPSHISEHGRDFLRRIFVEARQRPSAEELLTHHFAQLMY
MEKK2wt confirm: modulators of MEK5 binding to wildtype MEKK2, confirmation, biochemical, single concentration, multiplex bead flow cytometry. shares compounds with MEKK3 PB1 HTS. Alexa488-MEK5 binding to MEKK2 WT; actives lie on both sides. binding response (% of control), % at 10 µM. 2.4% of 5,900 active. AID 1892, 2009; in the data active means binding response below about 16% or above about 210%; inactive means in between
MEKK2mut-MEK5: mutant MEKK2 PB1-MEK5 binding signal retest – biochemical, single concentration, multiplex bead flow cytometry, confirmation | Alexa488-MEK5 binding to MEKK2 mutant | 2% of 5,900 active | percent response, % at 10 µM | shares compounds with MEKK3 PB1 HTS; in the data active means percent response mostly above about 71%, no sharp cut-off; inactive means mostly below about 38%;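 further: higher means compound restores mutant binding toward wildtype level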
MEKK3 confirm: MEKK3 wild-type PB1 binding to MEK5, inhibitors, confirmation, biochemical, bead multiplex flow cytometry, single concentration, wildtype; shares compounds with MEKK3 PB1 HTS; Alexa488-MEK5 binding to MEKK3; active compounds read low; binding response (% of control), % at 10 µM; 1.8% of 5,900 active; AID 1894, 2009;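 active means binding response below 72% of control, or above a set upper limit, though filed actives all read lower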;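 further: lower values mean stronger disruption of MEK5 binding to MEKK3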
Large screens that a line does not name were inactive (follow-up assays come after a bar, where shown); [ ] = dose if it differs, or a comment. Rows were chosen to be rich in hits. Some 4.1% of all compounds tested hit in one or more screens of this group.

C[C@H](NC(=O)C1CCN(S(=O)(=O)c2ccccc2)CC1)C(=O)NCc1ccc(Cl)c(Cl)c1	none
COc1cccc(CN2CCN(CCCc3ccccc3)C(CCO)C2)c1O (stereo not drawn)	none
FC(F)(F)c1cc(-c2ccco2)nc(NCc2ccco2)n1	none
COc1ccc(/C=C2\SC(=S)N(CCC(=O)N3CCCCC3)C2=O)cc1	none
CC(=O)OC(C(=O)NC1CCCCC1)c1ccncc1 (stereo not drawn)	MEKK3 PB1 HTS 75[inhibitor] | MEKK2wt confirm inactive | MEKK2mut-MEK5 inactive | MEKK3 confirm inactive
O=C(CCc1nc2ccccc2[nH]c1=O)N/N=C/c1ccccc1	none
Cc1ccc(S(=O)(=O)N(C)CCCC(=O)n2nc(C)cc2C)cc1	MEKK2wt PB1 HTS 0.0[inhibitor], MEKK3 PB1 HTS 0.0[inhibitor] | MEKK2wt confirm inactive | MEKK2mut-MEK5 inactive | MEKK3 confirm inactive
CN1c2ccccc2C(O)=C(C(=S)Nc2ccc(F)c(Cl)c2)S1(=O)=O	MEKK3 PB1 HTS 130 | MEKK2wt confirm inactive | MEKK2mut-MEK5 inactive | MEKK3 confirm inactive
Cc1ccccc1-n1nc(C)c2cc(C(=O)N3CCOCC3)sc21	MEKK2wt PB1 HTS 211 (no result: T cruzi repl) | MEKK2wt confirm inactive | MEKK2mut-MEK5 inactive | MEKK3 confirm inactive
COC(=O)CC(NC(=O)Nc1ccccc1F)c1ccc2c(c1)OCO2 (stereo not drawn)	none
COc1ccc(/C=C/C(=O)NCCCN2CCOCC2)cc1	none
COc1ccc(C(C)=O)cc1COC(=O)CNC(=O)c1ccccc1F	MEKK3 PB1 HTS 138 | MEKK2wt confirm inactive | MEKK2mut-MEK5 inactive | MEKK3 confirm inactive
Cc1ccc(SCc2cc(=O)c3c(=O)n(-c4ccccc4)[nH]c3[nH]2)cc1	none
C=CCNC(=O)c1ccncc1	none
CC(C)(C)OC(=O)N1CCN(CCNC(=O)c2ccccc2)CC1	none
COc1ccc(N2CCN(C3CCCN(Cc4ccc(F)cc4Cl)C3)CC2)cc1 (stereo not drawn)	none
CCC(=O)Nc1ccc(Cl)c(NC(=S)NC(=O)COc2ccc(Cl)cc2)c1	MEKK3 PB1 HTS 74.0[inhibitor] | MEKK2wt confirm inactive | MEKK2mut-MEK5 inactive | MEKK3 confirm inactive
Cc1ccc(Nc2nnc(SCC(=O)c3ccc(Br)s3)s2)c(C)c1	MEKK3 PB1 HTS 72.0[inhibitor] | MEKK2wt confirm inactive | MEKK2mut-MEK5 inactive | MEKK3 confirm inactive
COc1cc2c(cc1OC)C(C)N(C(=O)c1cc3c(C)cc(C)cc3[nH]1)CC2 (stereo not drawn)	none
CCN(CC(=O)Nc1c(F)cccc1F)C(=O)CCSc1ccc(F)cc1	none (no result: MEKK2wt PB1 HTS, FID counter, MEKK2 mut-MEK5, NS3 helicase inh, MEKK3 PB1 HTS)
COc1ccc(C(=O)Nc2sc(C)c(C)c2CN2CC(C)OC(C)C2)cc1 (stereo not drawn)	none
CC1(C)CC(O)C(C(O)c2cccc([N+](=O)[O-])c2)C(C)(C)N1 (stereo not drawn)	MEKK3 PB1 HTS 148 | MEKK2wt confirm inactive | MEKK2mut-MEK5 inactive | MEKK3 confirm inactive
COc1cc(C(CCN2CCCC2)c2c(OC)cc(OC)c3ccc(=O)oc23)cc(OC)c1OC (stereo not drawn)	none (no result: FID counter, NS3 helicase inh)
CC(=O)c1cccc(NC(=O)N2C3CCC2CC(NC(=O)C2CC2)C3)c1 (stereo not drawn)	none
CC1(C)CC(=O)C2=C(C1)OC(N)=C([N+](=O)[O-])C2c1ccc(F)cc1 (stereo not drawn)	MEKK3 PB1 HTS 137 | MEKK2wt confirm inactive | MEKK2mut-MEK5 inactive | MEKK3 confirm inactive
O=C(c1ccc(Cl)cc1)[C@@H]1[C@@H]2C(=O)N(c3cccc4ccccc34)C(=O)[C@@H]2C2c3ccccc3C=NN21 (stereo partly drawn)	MEKK3 PB1 HTS 153 | MEKK2wt confirm inactive | MEKK2mut-MEK5 inactive | MEKK3 confirm inactive
Cc1sc(-c2c(C#N)c(N)nc3c2CCCCCC3)cc1[N+](=O)[O-]	none (no result: MEKK2wt PB1 HTS, FID counter, MEKK2 mut-MEK5, NS3 helicase inh, MEKK3 PB1 HTS)
CC(=O)c1cc2c(cc1N/C(=N/S(=O)(=O)c1ccccc1)c1ccc(Cl)cc1)OCO2	MEKK3 PB1 HTS 129 | MEKK2wt confirm inactive | MEKK2mut-MEK5 inactive | MEKK3 confirm inactive
CCC[C@H](CN[C@@H](CNC)[C@H](C)O)NCCc1ccc(OC)cc1	none
O=c1c2c3nc4ccccc4nc3n(/N=C/c3ccncc3)c2ncn1-c1ccccc1	MEKK3 PB1 HTS 131.0 | MEKK2wt confirm inactive | MEKK2mut-MEK5 inactive | MEKK3 confirm inactive
O=C(Nc1ccc(Cl)cn1)c1ccc(COc2ccccc2Br)o1	MEKK3 PB1 HTS 49.0[inhibitor] | MEKK2wt confirm inactive | MEKK2mut-MEK5 inactive | MEKK3 confirm inactive
CCn1c(SCC(=O)N2CCCC2)nc2ccccc2c1=O	MEKK2wt PB1 HTS 52.0[inhibitor], MEKK3 PB1 HTS 74.0[inhibitor] | MEKK2wt confirm inactive | MEKK2mut-MEK5 inactive | MEKK3 confirm inactive
O=C(COc1ccc2c(c1)CCC2)N1CCN(c2cccc(C(F)(F)F)c2)CC1	none
CCc1nccn1-c1cc(C(C)(C)C)nc2c(-c3ccc(Cl)cc3)cnn12	MEKK3 PB1 HTS 151 | MEKK2wt confirm inactive | MEKK2mut-MEK5 inactive | MEKK3 confirm inactive
COc1cccc(CNS(=O)(=O)c2ccc(S(=O)(=O)N3CCCC3)cc2)c1	MEKK2wt PB1 HTS 601, MEKK2 mut-MEK5 454 | MEKK2wt confirm inactive | MEKK2mut-MEK5 inactive | MEKK3 confirm inactive
Cc1cccc(OCC(=O)Nc2ccccc2C(=O)N2CCOCC2)c1	MEKK3 PB1 HTS 130.0 | MEKK2wt confirm inactive | MEKK2mut-MEK5 inactive | MEKK3 confirm inactive
CC(C)CCC(=O)N1CCOC1=O	none
Cc1ccc(C23CC4CC(CC(C(=O)NC(C)C(N)=O)(C4)C2)C3)cc1 (stereo not drawn)	none
O=C(O)c1ccc2nc(CO)[nH]c2c1	MEKK2wt PB1 HTS 2.0[inhibitor], MEKK3 PB1 HTS 2.0[inhibitor] | MEKK2wt confirm inactive | MEKK2mut-MEK5 inactive | MEKK3 confirm inactive
COc1ccc(-c2ccc(CO)o2)cc1N	none
COc1cc(CN2CCC(CO)(Cc3cccc(C(F)(F)F)c3)CC2)ccc1F	MEKK3 PB1 HTS 42[inhibitor] | MEKK2wt confirm inactive | MEKK2mut-MEK5 inactive | MEKK3 confirm inactive
COc1ccccc1Nc1nc2nonc2nc1N1CCCCC1C (stereo not drawn)	none
COc1ccc2c(c1)C(=O)OC2CC(=O)O (stereo not drawn)	MEKK2wt PB1 HTS 14.0[inhibitor], MEKK3 PB1 HTS 9.0[inhibitor] | MEKK2wt confirm inactive | MEKK2mut-MEK5 inactive | MEKK3 confirm inactive
